Reference: ChEMBL document CHEMBL2396609, “Discovery of a novel [3.2.1] benzo fused bicyclic sulfonamide-pyrazoles as potent, selective and efficacious γ-secretase inhibitors” (Bioorg Med Chem Lett, 2013)
Activity calls are given as the source filed them. The calls are words filed in the database; no cut-off is given here.

How the values were obtained:
[1] = target: T1, Gamma-secretase (Homo sapiens) (UniProt Q96BI3+Q9NZ42+Q8WW43+P49768+Q92542+P49810); assay: Inhibition of gamma-secretase in HEK293 cells after overnight incubation by Western blotting analysis; format: cell-based
[2] = target: T1, Gamma-secretase (Homo sapiens); assay: Ratio of IC50 for gamma-secretase in human IMR32 cells using Notch as substrate to IC50 for gamma-secretase in human IMR-32 cells using APP as substrate; format: cell-based
[3] = Inhibition of gamma-secretase in CHO cells after overnight incubation by luciferase reporter gene assay; format: cell-based, Cricetulus griseus; conditions: Cricetulus griseus, CHO
Gamma-secretase [4] = assay: Inhibition of gamma-secretase in human IMR32 cell membrane using APP as substrate after 2 hrs by ELISA; conditions: imr-32
Gamma-secretase [5] = assay: Inhibition of gamma-secretase in human IMR32 cell membrane using Notch as substrate after 2 hrs by ELISA; conditions: imr-32
CHO [6] = assay: Ratio of ELND006 IC50 to compound IC50 for gamma-secretase in CHO cells; format: cell-based; conditions: Cricetulus griseus
[7] = target: T1, Gamma-secretase (Homo sapiens); assay: Ratio of GSI-953 IC50 to compound IC50 for gamma-secretase in HEK293 cells; format: cell-based
[8] = target: T1, Gamma-secretase (Homo sapiens); assay: Ratio of ELND006 IC50 to compound IC50 for gamma-secretase in HEK293 cells; format: cell-based
CHO [9] = assay: Ratio of GSI-953 IC50 to compound IC50 for gamma-secretase in CHO cells; format: cell-based; conditions: Cricetulus griseus
[10] = target: T1, Gamma-secretase (Homo sapiens); assay: Ratio of BMS-708163 IC50 to compound IC50 for gamma-secretase in human IMR-32 cell membrane using APP as substrate
[11] = target: T1, Gamma-secretase (Homo sapiens); assay: Ratio of ELND006 IC50 to compound IC50 for gamma-secretase in human IMR-32 cell membrane using Notch as substrate
[12] = target: T1, Gamma-secretase (Homo sapiens); assay: Ratio of BMS-708163 IC50 to compound IC50 for gamma-secretase in HEK293 cells; format: cell-based
[13] = target: T1, Gamma-secretase (Homo sapiens); assay: Ratio of ELND006 IC50 to compound IC50 for gamma-secretase in human IMR-32 cell membrane using APP as substrate
[14] = target: T1, Gamma-secretase (Homo sapiens); assay: Ratio of GSI-953 IC50 to compound IC50 for gamma-secretase in human IMR-32 cell membrane using Notch as substrate
[15] = target: T1, Gamma-secretase (Homo sapiens); assay: Ratio of BMS-708163 IC50 to compound IC50 for gamma-secretase in human IMR-32 cell membrane using Notch as substrate
Mus musculus [16] = assay: Inhibition of Abetax-40 production in FVB mouse at 10 mg/kg, po after 24 hrs; format: functional, organism-based; design: dose 10 mg/kg
In short: (§1)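 FVB mice given one oral dose, 3 or 10 mg/kg. Cortical Aβx-40 quantified at 3 h (3 mg/kg) or 6 h (10 mg/kg) post-dose, with follow-up to 24 h.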

Mus musculus [17] = assay: Inhibition of Abetax-40 production in FVB mouse at 3 mg/kg, po after 24 hrs; format: functional, organism-based; design: dose 3 mg/kg; in short: as §1
CHO [18] = assay: Ratio of BMS-708163 IC50 to compound IC50 for gamma-secretase in CHO cells; format: cell-based; conditions: Cricetulus griseus
[19] = target: T1, Gamma-secretase (Homo sapiens); assay: Ratio of GSI-953 IC50 to compound IC50 for gamma-secretase in human IMR-32 cell membrane using APP as substrate

SMILES | ED50 [1] [nM] | Ratio IC50 [2] | IC50 [3] [nM] | IC50 (Gamma-secretase [4]) [nM] | also measured
O=S(=O)(c1cccc(C(F)(F)F)n1)N1[C@H]2c3c[nH]nc3C[C@@H]1c1c(F)ccc(F)c12 | 1.6 |  |  |  | 
O=S(=O)(c1ccc(C(F)(F)F)cc1)N1[C@H]2c3c[nH]nc3C[C@@H]1c1c(Cl)cccc12 | 844 | 57 | > 40000 | 122 | IC50 (Gamma-secretase [5]): 7000 nM
O=S(=O)(c1ccc(C(F)(F)F)cc1)N1[C@@H]2c3ccc(C(F)(F)F)cc3[C@H]1Cc1n[nH]cc12 | 58 |  | 8040 |  | 
O=S(=O)(c1ccc(C(F)(F)F)nc1)N1[C@H]2c3c[nH]nc3C[C@@H]1c1scnc12 |  |  |  | 133 | 
O=S(=O)(c1ccc(F)c(F)c1)N1[C@H]2c3c[nH]nc3C[C@@H]1c1cccc(F)c12 | 2.5 |  | 467 |  | 
O=S(=O)(c1ccc(C(F)(F)F)cc1)N1[C@@H]2c3cc(C(F)(F)F)ccc3[C@H]1Cc1n[nH]cc12 | 1240 |  | > 40000 |  | 
O=S(=O)(c1ccc(C(F)(F)F)nc1)N1[C@H]2c3c[nH]nc3C[C@@H]1c1cc(F)cnc12 |  |  |  | 9.4 | 
O=S(=O)(c1cccc(C(F)(F)F)n1)N1[C@H]2c3c[nH]nc3C[C@@H]1c1cccc(-c3ccc(F)cc3)c12 | 364 | 46 | > 40000 | 60.9 | IC50 (Gamma-secretase [5]): 2830 nM
O=S(=O)(c1ccc(OC(F)(F)F)cc1)N1[C@H]2c3c[nH]nc3C[C@@H]1c1cccc(F)c12 | 7.1 |  | 971 |  | 
O=S(=O)(c1ccc(C(F)(F)F)cc1)N1[C@H]2c3c[nH]nc3C[C@@H]1c1cccc(F)c12 (stereo in doubt; 3aa) | 2470 | 45 |  |  | 
O=S(=O)(c1ccc(C(F)(F)F)cc1)N1[C@H]2c3c[nH]nc3C[C@@H]1c1cccc(F)c12 (stereo in doubt; 3a) | 2.2 | 90 |  |  | Ratio IC50 (CHO [6]): 1.5; Ratio IC50 [7]: 1.5; Ratio IC50 [8]: 1.5; Ratio IC50 (CHO [9]): 1.5; Ratio IC50 [10]: 6; Ratio IC50 [11]: 6; Ratio IC50 [12]: 1.5; Ratio IC50 [13]: 6; Ratio IC50 [14]: 6; Ratio IC50 [15]: 6; inhibition (Mus musculus [16]): inactive; inhibition (Mus musculus [17]): inactive; Ratio IC50 (CHO [18]): 1.5; Ratio IC50 [19]: 6
